Activity calls are given as the source filed them.
Experiments:
Assay type in all cases: functional, cell-based
THP-1 [1] = test: Antiinflammatory activity against LPS-stimulated human THP-1 cells assessed reduction in IL-1beta level pretreated at 5 uM for 1 hr followed by LPS stimulation and measured upto 24 hrs by ELISA analysis
In short: (§1)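 THP-1 cells pre-treated with compound for 1 h (5 μM or 1 μM, depending on the compound), then stimulated with 100 ng/mL LPS. Culture supernatant was taken at 24 h, and TNF-α, IL-6 or IL-1β was measured by sandwich ELISA at 450 nm with 540 nm correction; four biological replicates.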

THP-1 [2] = test: Antiinflammatory activity against LPS-stimulated human THP-1 cells assessed as blockage of inflammatory phenotype by measuring m/z ratio at 5 uM pretreated for 1 hr followed by LPS stimulation and measured upto 24 hrs
In short: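 THP-1 cells at 1 million/mL, pre-treated with compound at 5 μM for 1 h in technical triplicate, then 100 ng/mL LPS for 24 h. Pellets frozen on dry ice, thawed, washed in 100 mM Tris–HCl pH 7.5 at 4 °C. MALDI-TOF MS read-out is the normalized m/z 4964/4632 ratio, with a 40% cutoff used for hit calling; three biological replicates.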

THP-1 [3] = test: Antiinflammatory activity against LPS-stimulated human THP-1 cells assessed reduction in TNFalpha level pretreated at 5 uM for 1 hr followed by LPS stimulation and measured upto 24 hrs by ELISA analysis; in short: as §1
THP-1 [4] = test: Antiinflammatory activity against LPS-stimulated human THP-1 cells assessed reduction in IL-6 level pretreated at 5 uM for 1 hr followed by LPS stimulation and measured upto 24 hrs by ELISA analysis; in short: as §1

Measured: Activity

CCN1CCN(Cc2ccc(NC(=O)c3ccc(C)c(Oc4ccnc5[nH]ccc45)c3)cc2C(F)(F)F)CC1
active: all assays above

CC[C@@H]1C(=O)N(C)c2cnc(Nc3ccc(C(=O)NC4CCN(C)CC4)cc3OC)nc2N1C1CCCC1
active: all assays above

Source: ChEMBL document CHEMBL5113533 (J Med Chem, 2022)
